Experimental data gathered from unrelated publications.
Protocols differ between the studies behind these lines. In brackets after ≈: the same amount, converted by molar mass.
Organism: Pseudomonas aeruginosa

The activity vs control of `Cc1ccc(C(=O)C#Cc2ccc(F)c(F)c2)cc1` is reported as 96% (microbial growth; absorbance; 100 µM; 24 h).
`Cc1[nH]c(C(=O)Nc2ccc(C(=O)NCc3n[nH]c(=O)o3)cc2N2CCNCC2)c(Cl)c1Cl.Cl` gave an MIC of > 32 µg/mL (microbial growth; broth dilution; ATCC27853).
With `COc1cc(Cc2cnc(N)nc2N)cc(OC)c1OC` the MIC was 8 µg/mL (≈ 27.6 µM) (microbial growth; broth dilution; ATCC27853).
The inhibition zone of `COc1cc(C=Nc2ccc(Cl)cc2Cl)ccc1O` is reported as 14.4 mm (microbial growth; disc diffusion; 2000 µg/mL; 24 h).
The MIC of `CC1CCC(C(C)C)C(OC(=O)C=Cc2ccc(O)c(O)c2)C1` (stereo not drawn) is reported as 2 µg/mL (≈ 6.28 µM) (microbial growth; broth dilution; ATCC27853).
With `COc1cc(C#CC(O)CC(C)C)ccc1O` (stereo not drawn) the activity vs control was 93% (microbial growth; absorbance; 100 µM; 24 h).
`Cl.N[C@H]1CCN(c2cc(C(=O)NCC(=O)O)ccc2NC(=O)c2cc(Br)c(Br)[nH]2)C1` has an MIC of > 32 µg/mL (microbial growth; broth dilution; ATCC27853).
`OC(C#Cc1ccc(F)c(F)c1)c1ccccc1Cl` (stereo not drawn) gave an activity vs control of 97% (microbial growth; absorbance; 100 µM; 24 h).
`COc1cc(C=Nc2ccc(C)cc2Cl)ccc1O` has an inhibition zone of 12.7 mm (microbial growth; disc diffusion; 2000 µg/mL; 24 h).
`CN[C@H](CC(C)C)C(=O)N[C@H]1C(=O)N[C@@H](CC(N)=O)C(=O)N[C@H]2C(=O)N[C@H]3C(=O)N[C@H](C(=O)N[C@H](C(=O)O)c4cc(O)cc(O)c4-c4cc3ccc4O)[C@H](O)c3ccc(c(Cl)c3)Oc3cc2cc(c3O[C@@H]2O[C@H](CO)[C@@H](O)[C@H](O)[C@H]2O[C@H]2C[C@](C)(N)[C@H](O)[C@H](C)O2)Oc2ccc(cc2Cl)[C@H]1O` has an MBC of 1000 µg/mL (≈ 690 µM) (microbial killing; ATCC47085).
The activity vs control of `CCCC(=O)C#Cc1ccc(O)c(OC)c1` is reported as 94% (microbial growth; absorbance; 100 µM; 24 h).
For `Cc1[nH]c(C(=O)Nc2ccc(C(=O)NCC(=O)O)cc2N2CCNCC2)c(Cl)c1Cl.Cl`, the MIC was > 32 µg/mL (microbial growth; broth dilution; ATCC27853).
`C[C@@H](O)[C@H]1C(=O)N2C(C(=O)O)=C(S[C@@H]3CN[C@H](C(=O)N(C)C)C3)[C@H](C)[C@H]12` gave an MIC of < 0.5 µg/mL (microbial growth; broth dilution; ATCC27853; 20 h).
The inhibition zone of `COc1cc(C=Nc2ccccc2Br)ccc1O` is reported as 14.2 mm (microbial growth; disc diffusion; 2000 µg/mL; 24 h).
For `CC(C)(C)OC(=O)N[C@H]1CCN(c2cc(C(=O)NCC(=O)O)ccc2NC(=O)c2cc(Br)c(Br)[nH]2)C1`, the MIC was > 32 µg/mL (microbial growth; broth dilution; ATCC27853).
`Nc1ccccc1OC(=O)C=Cc1ccc(O)c(O)c1` has an MIC of 32 µg/mL (≈ 118 µM) (microbial growth; broth dilution; ATCC27853).
`CC(C)(O/N=C(\C(=O)N[C@@H]1C(=O)N2C(C(=O)[O-])=C(C[n+]3ccccc3)CS[C@H]12)c1csc(N)n1)C(=O)O` gave an MIC90 of 4 µg/mL (≈ 7.32 µM) (microbial growth; PAO1).
`Cl.O=C(O)CNC(=O)c1ccc(NC(=O)c2cc(Br)c(Br)[nH]2)c(N2CCNCC2)c1` has an MIC of > 32 µg/mL (microbial growth; broth dilution; ATCC27853).
For `O=C(C=Cc1ccc(O)c(O)c1)Oc1ccccc1`, the MIC was 8 µg/mL (≈ 31.2 µM) (microbial growth; broth dilution; ATCC27853).
The activity vs control of `COc1cccc(C(O)C#Cc2ccc(O)c(OC)c2)c1` (stereo not drawn) is reported as 96% (microbial growth; absorbance; 10 µM; 24 h).
The MIC of `Cc1[nH]c(C(=O)Nc2ccc(C(=O)NCC(=O)O)cc2N2CC[C@H](N)C2)c(Cl)c1Cl.Cl` is reported as > 32 µg/mL (microbial growth; broth dilution; ATCC27853).
`COc1ccccc1C(=O)C#Cc1ccc(F)c(F)c1` gave an activity vs control of 86% (microbial growth; absorbance; 10 µM; 24 h).
For `Cc1[nH]c(C(=O)Nc2ccc(C(=O)NCC(=O)O)cc2N2CC[C@@H](NC(=O)OC(C)(C)C)C2)c(Cl)c1Cl`, the MIC was > 32 µg/mL (microbial growth; broth dilution; ATCC27853).
With `COc1cccc(C(=O)C#Cc2ccc(O)c(OC)c2)c1` the activity vs control was 82% (microbial growth; absorbance; 100 µM; 24 h).
With `O=C(C=Cc1ccc(O)c(O)c1)OCCc1ccccc1` the MIC was 64 µg/mL (≈ 225 µM) (microbial growth; broth dilution; ATCC27853).
The activity vs control of `COc1cc(C#CC(=O)c2ccc(C(F)(F)F)cc2)ccc1O` is reported as 102% (microbial growth; absorbance; 10 µM; 24 h).
`COc1cc(C=Nc2cccc(O)c2)ccc1O` has an inhibition zone of 14.5 mm (microbial growth; disc diffusion; 2000 µg/mL; 24 h).
